Data taken from ChEMBL document CHEMBL3627671, “Novel derivatives of nitro-substituted salicylic acids: Synthesis, antimicrobial activity and cytotoxicity” (Bioorg Med Chem, 2015).
Values after ≈ are worked out from the molar mass of the structure shown.

Columns and labels:
Format in all cases: functional
[1] = system: Klebsiella pneumoniae; assay: Antibacterial activity against ESBL-positive Klebsiella pneumoniae J 14368/08 after 24 hrs by microdilution broth method; settings: J 14368/08, 24 h
Method in brief: (§1)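 Mueller-Hinton broth microdilution (modified M07-A07), pH 7.4 (±0.2). Compounds dissolved in DMSO, tested at final 500 to 0.49 µmol/L. Inoculum in sterile water matched to 0.5 McFarland. Incubated in the dark, humid atmosphere, 35 °C, read at 24 and 48 h visually and at 540 nm. MIC taken as ≥95% growth reduction (IC95) versus control.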

[2] = system: Staphylococcus aureus; assay: Antibacterial activity against methicillin-resistant Staphylococcus aureus H 5996/08 after 24 hrs by microdilution broth method; settings: H 5996/08, 24 h
[3] = system: Enterococcus sp.; assay: Antibacterial activity against Enterococcus sp. J 14365/08 after 24 hrs by microdilution broth method; settings: J 14365/08, 24 h; method in brief: as §1
[4] = system: Trichophyton mentagrophytes; assay: Antifungal activity against Trichophyton mentagrophytes 445 after 48 hrs by microdilution broth method; settings: Trichophyton mentagrophytes, 445, 48 h
[5] = system: Mycobacterium kansasii; assay: Antimycobacterial activity against Mycobacterium kansasii 235/80 after 7 days; settings: 235/80, 168 h
Method in brief: (§2)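 Šula's semisynthetic medium micromethod at 37 °C, read after 7, 14 and 21 days. The 1.0 McFarland suspension was diluted 10^-4. MIC determined. 6509/96 is a clinical isolate.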

[6] = system: Nakaseomyces glabratus; assay: Antifungal activity against Candida glabrata 20/I after 24 hrs by microdilution broth method
Method in brief: (§3)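 CLSI M27-A3 broth microdilution in RPMI 1640 with glutamine, buffered to pH 7.0 with MOPS; DMSO diluent. Yeast inoculum 5 × 10^3 ± 0.2 CFU/mL. Moulds grown on Sabouraud agar 3–10 days before spore harvest, final inoculum 0.5-5 × 10^4 CFU/mL, checked in a Bürker chamber. Incubated dark, humid, 35 °C, read at 24 and 48 h visually and at 540 nm. MIC taken as ≥80% (yeasts) or ≥50% (filamentous) growth reduction versus control.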

[7] = system: Staphylococcus aureus; assay: Antibacterial activity against methicillin-resistant Staphylococcus aureus H 5996/08 after 48 hrs by microdilution broth method; settings: H 5996/08, 48 h
[8] = system: Lichtheimia corymbifera; assay: Antifungal activity against Absidia corymbifera 272 after 48 hrs by microdilution broth method; settings: Lichtheimia corymbifera, 272, 48 h; method in brief: as §3
[9] = system: Candida tropicalis; assay: Antifungal activity against Candida tropicalis 156 after 24 hrs by microdilution broth method; settings: Candida tropicalis, 156, 24 h; method in brief: as §3
[10] = system: Pichia kudriavzevii; assay: Antifungal activity against Candida krusei E28 after 24 hrs by microdilution broth method; settings: E28, 24 h; method in brief: as §3
[11] = system: Pichia kudriavzevii; assay: Antifungal activity against Candida krusei E28 after 48 hrs by microdilution broth method; settings: E28, 48 h; method in brief: as §3
[12] = system: Mycobacterium tuberculosis; assay: Antimycobacterial activity against Mycobacterium tuberculosis H37Rv 331/88 after 21 days; settings: H37Rv 331/88, 504 h
[13] = system: Candida albicans; assay: Antifungal activity against Candida albicans ATCC 44859 after 24 hrs by microdilution broth method; settings: ATCC 44859, 24 h; method in brief: as §3
[14] = system: Candida albicans; assay: Antifungal activity against Candida albicans ATCC 44859 after 48 hrs by microdilution broth method; settings: ATCC 44859, 48 h; method in brief: as §3
[15] = system: Mycobacterium kansasii; assay: Antimycobacterial activity against Mycobacterium kansasii 235/80 after 21 days; settings: 235/80, 504 h; method in brief: as §2
[16] = system: Escherichia coli; assay: Antibacterial activity against Escherichia coli CCM4517 after 48 hrs by microdilution broth method; settings: CCM4517, 48 h; method in brief: as §1
[17] = system: Trichosporon asahii; assay: Antifungal activity against Trichosporon asahii 1188 after 24 hrs by microdilution broth method; settings: Trichosporon asahii, 1188, 24 h; method in brief: as §3
[18] = system: Staphylococcus aureus; assay: Antibacterial activity against Staphylococcus aureus CCM 4516/08 after 24 hrs by microdilution broth method; settings: CCM 4516/08, 24 h
[19] = system: Mycobacterium kansasii; assay: Antimycobacterial activity against Mycobacterium kansasii 235/80 after 14 days; settings: 235/80, 336 h; method in brief: as §2
[20] = system: Mycobacterium kansasii; assay: Antimycobacterial activity against Mycobacterium kansasii 6509/96 after 7 days; settings: 6509/96, 168 h; method in brief: as §2
[21] = system: Pseudomonas aeruginosa; assay: Antibacterial activity against Pseudomonas aeruginosa CCM 1961 after 24 hrs by microdilution broth method; settings: CCM 1961, 24 h; method in brief: as §1
[22] = system: Escherichia coli; assay: Antibacterial activity against Escherichia coli CCM4517 after 24 hrs by microdilution broth method; settings: CCM4517, 24 h; method in brief: as §1
[23] = system: Mycobacterium kansasii; assay: Antimycobacterial activity against Mycobacterium kansasii 6509/96 after 21 days; settings: 6509/96, 504 h; method in brief: as §2
[24] = system: Staphylococcus aureus; assay: Antibacterial activity against Staphylococcus aureus CCM 4516/08 after 48 hrs by microdilution broth method; settings: CCM 4516/08, 48 h
[25] = system: Trichosporon asahii; assay: Antifungal activity against Trichosporon asahii 1188 after 48 hrs by microdilution broth method; settings: Trichosporon asahii, 1188, 48 h; method in brief: as §3
[26] = system: Nakaseomyces glabratus; assay: Antifungal activity against Candida glabrata 20/I after 48 hrs by microdilution broth method; method in brief: as §3
[27] = system: Klebsiella pneumoniae; assay: Antibacterial activity against Klebsiella pneumoniae D 11750/08 after 48 hrs by microdilution broth method; settings: D 11750/08, 48 h; method in brief: as §1
[28] = system: Mycobacterium kansasii; assay: Antimycobacterial activity against Mycobacterium kansasii 6509/96 after 14 days; settings: 6509/96, 336 h; method in brief: as §2
[29] = system: Mycobacterium avium; assay: Antimycobacterial activity against Mycobacterium avium 330/80 after 21 days; settings: 330/80, 504 h
[30] = system: Mycobacterium avium; assay: Antimycobacterial activity against Mycobacterium avium 330/80 after 14 days; settings: 330/80, 336 h
[31] = system: Aspergillus fumigatus; assay: Antifungal activity against Aspergillus fumigatus 231 after 24 hrs by microdilution broth method; settings: Aspergillus fumigatus, 231, 24 h; method in brief: as §3
[32] = system: Aspergillus fumigatus; assay: Antifungal activity against Aspergillus fumigatus 231 after 48 hrs by microdilution broth method; settings: Aspergillus fumigatus, 231, 48 h; method in brief: as §3
[33] = system: Pseudomonas aeruginosa; assay: Antibacterial activity against Pseudomonas aeruginosa CCM 1961 after 48 hrs by microdilution broth method; settings: CCM 1961, 48 h; method in brief: as §1
[34] = system: Staphylococcus epidermidis; assay: Antibacterial activity against Staphylococcus epidermidis H 6966/08 after 48 hrs by microdilution broth method; settings: H 6966/08, 48 h; method in brief: as §1
[35] = system: Lichtheimia corymbifera; assay: Antifungal activity against Absidia corymbifera 272 after 24 hrs by microdilution broth method; settings: Lichtheimia corymbifera, 272, 24 h; method in brief: as §3
[36] = system: Enterococcus sp.; assay: Antibacterial activity against Enterococcus sp. J 14365/08 after 48 hrs by microdilution broth method; settings: J 14365/08, 48 h; method in brief: as §1
[37] = system: Klebsiella pneumoniae; assay: Antibacterial activity against Klebsiella pneumoniae D 11750/08 after 24 hrs by microdilution broth method; settings: D 11750/08, 24 h; method in brief: as §1
[38] = system: Mycobacterium tuberculosis; assay: Antimycobacterial activity against Mycobacterium tuberculosis H37Rv 331/88 after 14 days; settings: H37Rv 331/88, 336 h
[39] = system: Candida tropicalis; assay: Antifungal activity against Candida tropicalis 156 after 48 hrs by microdilution broth method; settings: Candida tropicalis, 156, 48 h; method in brief: as §3
[40] = system: Trichophyton mentagrophytes; assay: Antifungal activity against Trichophyton mentagrophytes 445 after 24 hrs by microdilution broth method; settings: Trichophyton mentagrophytes, 445, 24 h
[41] = system: Klebsiella pneumoniae; assay: Antibacterial activity against ESBL-positive Klebsiella pneumoniae J 14368/08 after 48 hrs by microdilution broth method; settings: J 14368/08, 48 h; method in brief: as §1
[42] = system: Staphylococcus epidermidis; assay: Antibacterial activity against Staphylococcus epidermidis H 6966/08 after 24 hrs by microdilution broth method; settings: H 6966/08, 24 h; method in brief: as §1

O=C(Nc1cccc(I)c1)c1cc([N+](=O)[O-])ccc1O
MIC [1]: > 500 µM | MIC [2]: 31.2 µM (≈ 12 µg/mL) | MIC [3]: 250 µM (≈ 96 µg/mL) | MIC [4]: 125 µM (≈ 48 µg/mL) | MIC [5]: 16 µM (≈ 6.15 µg/mL) | MIC [6]: 500 µM (≈ 192 µg/mL) | MIC [7]: 31.2 µM (≈ 12 µg/mL) | MIC [8]: > 500 µM | MIC [9]: 500 µM (≈ 192 µg/mL) | MIC [10]: 500 µM (≈ 192 µg/mL) | MIC [11]: 500 µM (≈ 192 µg/mL) | MIC [12]: 16 µM (≈ 6.15 µg/mL) | MIC [13]: 500 µM (≈ 192 µg/mL) | MIC [14]: > 500 µM | MIC [15]: 62.5 µM (≈ 24 µg/mL) | MIC [16]: > 500 µM | MIC [17]: 250 µM (≈ 96 µg/mL) | MIC [18]: 31.2 µM (≈ 12 µg/mL) | MIC [19]: 32 µM (≈ 12.3 µg/mL) | MIC [20]: 32 µM (≈ 12.3 µg/mL) | MIC [21]: > 500 µM | MIC [22]: > 500 µM | MIC [23]: 62.5 µM (≈ 24 µg/mL) | MIC [24]: 31.2 µM (≈ 12 µg/mL) | MIC [25]: 500 µM (≈ 192 µg/mL) | MIC [26]: 500 µM (≈ 192 µg/mL) | MIC [27]: > 500 µM | MIC [28]: 62.5 µM (≈ 24 µg/mL) | MIC [29]: 125 µM (≈ 48 µg/mL) | MIC [30]: 125 µM (≈ 48 µg/mL) | MIC [31]: 250 µM (≈ 96 µg/mL) | MIC [32]: 250 µM (≈ 96 µg/mL) | MIC [33]: > 500 µM | MIC [34]: 31.2 µM (≈ 12 µg/mL) | MIC [35]: 500 µM (≈ 192 µg/mL) | MIC [36]: > 500 µM | MIC [37]: > 500 µM | MIC [38]: 16 µM (≈ 6.15 µg/mL) | MIC [39]: 500 µM (≈ 192 µg/mL) | MIC [40]: 125 µM (≈ 48 µg/mL) | MIC [41]: > 500 µM | MIC [42]: 31.2 µM (≈ 12 µg/mL)

O=C(Nc1cccc(Br)c1)c1cc([N+](=O)[O-])ccc1O
MIC [1]: > 500 µM | MIC [2]: 31.2 µM (≈ 10.5 µg/mL) | MIC [3]: 500 µM (≈ 169 µg/mL) | MIC [4]: 250 µM (≈ 84.3 µg/mL) | MIC [5]: 32 µM (≈ 10.8 µg/mL) | MIC [6]: > 500 µM | MIC [7]: 62.5 µM (≈ 21.1 µg/mL) | MIC [8]: 500 µM (≈ 169 µg/mL) | MIC [9]: > 500 µM | MIC [10]: 500 µM (≈ 169 µg/mL) | MIC [11]: > 500 µM | MIC [12]: 16 µM (≈ 5.39 µg/mL) | MIC [13]: > 500 µM | MIC [14]: > 500 µM | MIC [15]: 62.5 µM (≈ 21.1 µg/mL) | MIC [16]: > 500 µM | MIC [17]: 500 µM (≈ 169 µg/mL) | MIC [18]: 31.2 µM (≈ 10.5 µg/mL) | MIC [19]: 62.5 µM (≈ 21.1 µg/mL) | MIC [20]: 32 µM (≈ 10.8 µg/mL) | MIC [21]: > 500 µM | MIC [22]: > 500 µM | MIC [23]: 62.5 µM (≈ 21.1 µg/mL) | MIC [24]: 62.5 µM (≈ 21.1 µg/mL) | MIC [25]: 500 µM (≈ 169 µg/mL) | MIC [26]: > 500 µM | MIC [27]: > 500 µM | MIC [28]: 62.5 µM (≈ 21.1 µg/mL) | MIC [29]: 250 µM (≈ 84.3 µg/mL) | MIC [30]: 125 µM (≈ 42.1 µg/mL) | MIC [31]: 500 µM (≈ 169 µg/mL) | MIC [32]: 500 µM (≈ 169 µg/mL) | MIC [33]: > 500 µM | MIC [34]: 250 µM (≈ 84.3 µg/mL) | MIC [35]: 500 µM (≈ 169 µg/mL) | MIC [36]: > 500 µM | MIC [37]: > 500 µM | MIC [38]: 16 µM (≈ 5.39 µg/mL) | MIC [39]: > 500 µM | MIC [40]: 250 µM (≈ 84.3 µg/mL) | MIC [41]: > 500 µM | MIC [42]: 31.2 µM (≈ 10.5 µg/mL)
